Measurements from different studies.
Target: Mitogen-activated protein kinase 3 (MAPK3, Homo sapiens, UniProt P27361)

| SMILES | assay | conditions | remaining binding |
| --- | --- | --- | --- |
| Cc1cnc(Nc2ccc(C(=O)N3CCC(N4CCCC4)CC3)cc2)nc1-c1cc2ccccc2s1 | binding, competition with immobilised ligand | 1 µM | 100% |
| CC1CCCN1c1nccc(-c2cnn3ncccc23)n1 (centres unmarked) | binding | 1 µM | 86% |
| COc1ncc2cc3ccccc3nc2c1C#N | cell-free assay, competition with immobilised ligand | 5 µM | 93% |
| COc1cccc(CNC(=O)c2nc3scc(COCc4ccc(C(=O)O)cc4)c3c(=O)[nH]2)c1 | cell-free assay, competition with immobilised ligand | 1 µM | 100% |
| c1cncc(-c2cccc(Nc3nccc(NC4CCCCC4)n3)c2)c1 | binding, competition with immobilised ligand | 10 µM | 100% |
| N#Cc1ccccc1CSc1nnc2c(n1)[nH]c1ccccc12 | binding, competition with immobilised ligand | 10 µM | 89% |
| CC(C)(C)c1ccc(-c2nc(CBr)nn2-c2cccc(O)c2)cc1 | cell-free assay, competition with immobilised ligand | 10 µM | 91% |
| O=C(NCC1CCOCC1)c1n[nH]cc1NC(=O)c1c(F)cccc1F | binding, competition with immobilised ligand | 1 µM | 100% |
| O=C(Nc1cccnn1)N1CC(C/C=C/c2cncc(Oc3ccc(C(F)(F)F)cn3)n2)C1 | cell-free assay, competition with immobilised ligand | 1 µM | 99% |
| O=C(NCCCN1CCOCC1)c1ccc(Nc2ncc(Cl)c(-c3ccc(Cl)s3)n2)cc1 | binding, competition with immobilised ligand | 1 µM | 100% |
| COc1cc(-c2cn(C3CCc4ccccc4N(CC(F)(F)F)C3=O)nn2)ccc1-n1ccc(C)n1 (centres unmarked) | cell-free assay, competition with immobilised ligand | 1 µM | 100% |
| C[C@@H]1CN(c2ccc3ncc(-c4ccc5[nH]nc(C6CC6)c5c4)n3n2)C[C@H](C)O1 | binding, competition with immobilised ligand | 0.5 µM | 100% |
| COc1cnc(Nc2cccc(S(N)(=O)=O)c2)nc1N1CCN(c2ccccc2)CC1 | binding, competition with immobilised ligand | 1 µM | 100% |
| Cc1c(NC(=O)c2cc(C(N)=O)nc3cc(F)ccc23)c(C(F)(F)F)nn1Cc1ccc(C(C)(C)C)cc1 | cell-free assay, competition with immobilised ligand | 1 µM | 100% |
| CN(CCCC(F)(F)F)c1nccc(-c2cnn3ncccc23)n1 | binding | 1 µM | 97% |
| c1ccc(N2CCN(Cc3nc4ccccc4[nH]3)CC2)nc1 | binding, competition with immobilised ligand | 1 µM | 100% |
| N[C@H]1CCN(c2nccc(-c3cnn4ncccc34)n2)C1 | binding | 1 µM | 91% |
| COCCOc1nc(-c2ccc(Cl)nc2)nc2c1CN(C(=O)c1ncn3ccccc13)CC2 | cell-free assay, competition with immobilised ligand | 0.1 µM | 89% |
| CN(c1nccc(-c2cnn3ncccc23)n1)C1CC1 | binding | 1 µM | 89% |
| O=C(c1ccc(Nc2ncc(Cl)c(-c3ccc(Cl)s3)n2)cc1)N1CCC(N2CCCC2)CC1 | binding, competition with immobilised ligand | 1 µM | 98% |
| C[C@H]1CCN(c2nccc(-c3cnn4ncccc34)n2)C1 | binding | 1 µM | 83% |
| CNC(=O)[C@@H]1CC[C@@H](n2c(-c3ccc4cnccc4c3)nc3ccc(C(=O)NCc4cccc(C(N)=O)c4)cc32)C1 | binding, competition with immobilised ligand | 1 µM | 100% |
| C[C@@H](c1cccc(C#N)c1)n1cc(Cl)cc(C(N)=O)c1=N | cell-free assay, competition with immobilised ligand | 1 µM | 100% |
| CN(C)c1ncc(F)c(-c2cnn3ncccc23)n1 | binding | 1 µM | 91% |
| CC(=O)C1=C(C)N(c2cccc(C(F)(F)F)c2)C(=O)N[C@@H]1c1ccc(C#N)nc1 | cell-free assay, competition with immobilised ligand | 1 µM | 97.1% |
| CN(C)c1nccc(-c2cnn3ncccc23)n1 | binding | 1 µM | 100% |
